PREPL inhibitor: PREPL enzyme inhibitors, primary screen, biochemical, fluorescence polarization; Prolyl endopeptidase-like (Homo sapiens), Q4J6C6; recombinant PREPL, fluorescence polarization activity-based probe; inhibition, % at 5.96 µM; 0.68% of 320,000 active;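 note: 0% = enzyme with DMSO and 100% = wells lacking enzyme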
NTR1 agonist: agonists of human NTR1, primary screen, imaging, U2OS cells, beta-arrestin-GFP, high content | 0.17% of 330,000 active | activation, % at 20 µM | Neurotensin receptor type 1 (Homo sapiens), P30989 | NTR1-U2OS beta-arrestin-GFP spot imaging, agonist mode;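 active = activation at or above 40% of the spot to cytoplasm intensity ratio, with at least 20 cells analyzed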;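 note: 0% = DMSO without peptide and 100% = 100 nM NTR1 peptide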
Target sequence (P30989 whole entry, looked up): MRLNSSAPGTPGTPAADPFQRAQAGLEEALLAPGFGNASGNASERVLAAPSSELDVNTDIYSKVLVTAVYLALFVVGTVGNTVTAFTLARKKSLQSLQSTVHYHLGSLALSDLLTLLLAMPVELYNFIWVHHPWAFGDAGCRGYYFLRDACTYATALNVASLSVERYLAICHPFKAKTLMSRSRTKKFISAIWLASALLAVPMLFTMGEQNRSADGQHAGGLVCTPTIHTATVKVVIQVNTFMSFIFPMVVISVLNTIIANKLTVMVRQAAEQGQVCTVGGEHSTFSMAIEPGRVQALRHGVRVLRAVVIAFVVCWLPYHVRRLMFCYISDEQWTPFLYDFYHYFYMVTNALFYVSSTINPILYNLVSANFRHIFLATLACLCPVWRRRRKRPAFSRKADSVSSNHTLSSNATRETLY
HTR2A ag: mouse Htr2a agonists via beta-arrestin recruitment, primary screen, cell-based, luminescence; 5-hydroxytryptamine receptor 2A (Mus musculus), P35363; CHO-K1 mHTR2A beta-arrestin complementation; percent of 30 µM serotonin response; activation, % at 7.6 µM; 0.66% of 360,000 active; AID 624169, 2012;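 active = activation above a run cutoff, the mean activation of all tested compounds plus 3 SD, cut at about 14% in these data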;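 note: 0% = plate median of compound wells and 100% = 30 µM serotonin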
Lipid droplet: inhibitors of hepatocyte lipid droplet formation, primary screen, imaging, high-throughput imaging, BODIPY stain. AID 1656, 2009. AML12 mouse hepatocytes, oleate lipid droplets. inhibition, % at 6.5 µM. 0.4% of 240,000 active;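 active = lipid droplet intensity inhibited by at least 50%, with more than 500 cells counted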
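Assay system: AML12 mouse liver cells | Compound: 6.5 µM single-point dosing | Schedule: Overnight exposure | Technique: Fluorescence imaging, 20x objective, two fields per well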
MC4R barr agon: MC4R agonists recruiting beta-arrestin, primary screen, cell-based, luminescence, agonist arm of biased-ligand search; AID 540308, 2011; U2OS MC4R beta-arrestin complementation; percent of melanotan II response, DMSO zero; activation, % at 8.9 µM; 0.98% of 360,000 active;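 active = activation above a per-plate cutoff, the mean activation of sample wells on that plate plus 3 SD, cut at about 8% in these data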
MC4R antagonist: MC4R antagonists of cAMP signaling, primary screen, cell-based, TR-FRET, antagonist arm of biased-ligand search; Melanocortin receptor 4 (Homo sapiens), P32245; MC4R-expressing cells, MTII-stimulated cAMP, LANCE TR-FRET; inhibition, % at 6.5 µM; 0.48% of 360,000 active;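 active = inhibition above its plate's cutoff, the mean of tested wells on that plate plus 3 SD, cut at about 29% in these data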;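 note: 0% = Melanotan II alone and 100% = Melanotan II plus saturating MCL0020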
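Material: human MC4R-expressing U2OS cells. Probe or stimulus: Melanotan II challenge. Dosing: 6.5 µM single dose. Times: 30-min compound, 1-h challenge, 1-h detection, room temperature. Technique: TR-FRET with Eu-cAMP and labeled anti-cAMP, 671 nm. Replication: singlicate.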
PREPL inh cf: human PREPL enzyme inhibitors, confirmation, biochemical, fluorescence polarization; shares compounds with PREPL inhibitor; recombinant PREPL, fluorescence polarization activity probe; inhibition, % at 5.96 µM; 67% of 2,000 active; AID 2803, 2010;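 note: 0% = protein with DMSO and 100% = wells lacking protein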
Numbers without * were called inactive; . = not tested or not shown; ! = repeats disagree. Compounds with a hit are over-represented: about 2.7% of the library has one in this group of screens. Cut-off read from the data, not from the text of the source, unless noted: active = inhibition above about 43%; inactive = the rest.

SMILES	PREPL inhibitor	NTR1 agonist	HTR2A ag	Lipid droplet	MC4R barr agon	MC4R antagonist	PREPL inh cf
Cc1cccc(NC(=O)c2cccc(NC(=O)c3ccco3)c2)c1C	11	1	10	.	0	13	.
CN(C)c1ccc(NC(=O)c2cccc(C(=O)Nc3ccc(N(C)C)cc3)n2)cc1	72*	5	-2	5	2	2	70*
CCCOc1ccc(CN(C)c2ncnc(N)n2)cc1	-2	1	-3	.	-2	2	.
CCOc1ccc(Br)cc1S(=O)(=O)Nc1ccc(N2CCOCC2)cc1	16	0	4	-13	-1	-1	.
CN(C)N1C(N)=C(C#N)C(c2cccc([N+](=O)[O-])c2)C2=C1CC(C)(C)CC2=O (configuration not stated)	.	2	1	-1	0	10	.
CCCCNC(=O)C1(C)CCN1C(=O)c1cccc2c1OCCO2 (configuration not stated)	.	.	0	.	-2	6	.
COc1ccc(Br)cc1CN1CCCCCCC1	7	0	0	6	-1	20	.
O=C(Nc1ccc(C(=O)O)cc1)/C(=C\c1ccc([N+](=O)[O-])cc1)NC(=O)c1ccc(Br)cc1	-10	0	-1	-24	-2	14	.
COc1ccc(/C=N/N=C2\SC(CC(=O)O)C(=O)N2c2ccccc2)c(OC)c1 (configuration not stated)	-5	6	-1	-5	0	21	.
CN(C)CCCNc1cc(C(C)(C)C)nc2c(-c3ccccc3)cnn12	67*	2	-13	28	4	10	61*
C/C(=N\NC(=O)c1ccccc1O)c1ccc(NC(=O)Cc2ccccc2)cc1	2	2	-5	23	-4	2	.
C=C1N(C)c2cc([N+](=O)[O-])c(N)cc2C1(C)C	85*	2	-7	-4	-3	3	44*
COc1cc(/C=C2\C(=O)N(c3ccc(S(N)(=O)=O)cc3)N=C2C)ccc1OC(=O)c1ccco1	54*	0	-14	-2	0	22	83*
COc1ccc(CCNC(=O)c2cccs2)cc1OC	3	1	2	2	-1	-5	.
COc1cc(/C=C2/C(=N)N3C(=NC2=O)SN=C3S(C)(=O)=O)ccc1OC(=O)c1ccco1	62*	0	4	0	-1	-2	80*
OCCCNc1ncnc2c1ncn2[C@H]1CN(Cc2ccncc2)C[C@@H](CO)O1	.	.	2	.	2	0	.
O=c1cc(-c2ccc(O)c(O)c2)oc2cc(O[C@@H]3O[C@H](CO)[C@@H](O)[C@H](O)[C@H]3O)cc(O)c12	73*	-2	-5	.	-1	-9	60*
Cc1cc(C)c2nc(NNC(=O)c3ccc(S(=O)(=O)N4CCCC(C)C4)cc3)sc2c1 (configuration not stated)	-2	18	13	0	1	20	.
c1ccc(CCNc2nc(-c3ccncc3)nc3ccccc23)cc1	22	11	-3	7	2	-11	.
CCN(CC)CCN1c2ccccc2Sc2ccc3ccccc3c21	46*	12	-6	3	-1	3	37
COc1ccc(CCNCC(O)COc2ccc(Cl)cc2)cc1OC (configuration not stated)	-1	1	-7	-1	-2	-2	.
CC(=O)C1=C(C)NC(SCC(=O)c2ccc(-c3ccccc3)cc2)=C(C#N)C1c1cccnc1 (configuration not stated)	35	4	.	.	.	.	.
CC(C)[C@H](NC(=O)c1ccccc1)C(=O)OCC(=O)c1c(N)n(C)c(=O)n(C)c1=O	4	-2	-4	.	-2	-1	.
O=c1cc(-c2ccc(O)c(O)c2)oc2c1ccc1ccccc12	52*	32	0	.	-2	-29	33
CCN1c2ccccc2N(C)C1(C)c1ccccc1 (configuration not stated)	79*	.	-1	12	-2	12	27
SMILES	PREPL inhibitor	NTR1 agonist	HTR2A ag	Lipid droplet	MC4R barr agon	MC4R antagonist	PREPL inh cf
CCOc1ccc(NC(=S)Nc2ccc3nsnc3c2)cc1	44*	1	0	4	5	-14	13
Cc1ccc(NC(=O)COC(=O)c2cc(=O)c3cc(F)ccc3o2)cc1	.	2	2	.	-2	2	.
O=C1c2ccccc2-c2onc3ccc(NCc4ccco4)c1c23	82*	0	-4	.	-2	5	106*
O=C(COC(=O)Cc1ccc(S(=O)(=O)N2CCOCC2)s1)Nc1ccc([N+](=O)[O-])cc1	45*	-1	-3	.	0	11	38
Cc1nnc(N/N=C/c2cccc(OCc3ccc(Cl)c(Cl)c3)c2)n1N	73*	3	-4	2	2	-3	65*
COc1ccc(-c2sc3ccccc3c2C#CCO)cc1	1	5	-3	.	1	-4	.
COc1ccc(N2CCN(C(=O)c3cn(C4CCCC4)c(=O)c4c3c3ccccc3n4C)CC2)cc1	62*	7	-12	10	-1	6	61*
COc1cc(C#Cc2c(-c3cncn3C)n(C)c3ccc(-c4ccc(CN5CCOCC5)cc4)cc23)cc(OC)c1	45*	1	-11	.	-1	7	29

Assay outcomes as filed in PubChem.
